Results collected from several papers.
Values after ≈ are worked out from the molar mass of the structure shown.

| SMILES | target or system | assay | system | setting | endpoint | value |
| --- | --- | --- | --- | --- | --- | --- |
| CN(C)CCNC(=O)c1ccc(-c2nc3ccc4[nH]ncc4c3c3c2CCCC3)cc1 | BJ | cell growth or viability | – | 72 h | GI50 | > 10 µM |
| O=C(O)c1ccc(NCc2ccc([N+](=O)[O-])cc2)cc1 | NCI-H69 | cell growth or viability, resazurin | – | 72 h | IC50 | > 100 µM |
| O=C(N[C@H](CO)[C@H](O)c1ccc([N+](=O)[O-])cc1)C(Cl)Cl | Salmonella enterica | microbial growth, broth dilution | ATCC13076 TYPHIMURIUM | – | MIC | 6.25 mg/L (≈ 19.3 µM) |
| CC(C)c1ccc(/C=C2\N=C(SCC(=O)O)N(c3ccccc3)C2=O)cc1 | Bacillus cereus | microbial growth, broth dilution | ATCC14579 | – | MIC | 12 mg/L (≈ 31.5 µM) |
| CN(C)CCNC(=O)c1ccc(-c2nc3ccc4[nH]ncc4c3c3c2CCCC3)c(F)c1 | BJ | cell growth or viability | – | 72 h | GI50 | 9.72 µM |
| O=C(O)c1cn(C2CC2)c2cc(N3CCNCC3)c(F)cc2c1=O | Salmonella enterica | microbial growth, well diffusion | TYPHIMURIUM | 20 µg/mL | inhibition zone | 4 mm |
| Cc1n[nH]c2ccc3nc(-c4ccc(C(=O)NCCN(C)C)cc4F)c4c(c3c12)CCCCC4 | BJ | cell growth or viability | – | 72 h | GI50 | > 10 µM |
| CS(=O)(=O)Oc1ccc(C=NNC(=O)CSc2nc3ccc(Cl)cc3c(=O)n2-c2ccccc2)cc1 | Salmonella enterica | microbial growth, well diffusion | TYPHIMURIUM | 20 µg/mL | inhibition zone | 2 mm |
| Cc1nc(Nc2ncc(C(=O)Nc3c(C)cccc3Cl)s2)cc(N2CC[C@H](O)C2)n1 | JVM-2 | cell growth or viability, ATP luminescence | – | 10 µM, 72 h | inhibition | 61% |
| CCS(=O)(=O)Oc1ccc(C=NNC(=O)CSc2nc3ccc(Cl)cc3c(=O)n2-c2ccccc2)cc1 | Salmonella enterica | microbial growth, broth dilution | TYPHIMURIUM | – | MIC | 21 mg/L |
| N=c1sc(C(=O)c2ccc(Nc3cnccn3)cc2)nn1-c1ccccc1 | Salmonella enterica | microbial growth, broth dilution | ATCC13076 TYPHIMURIUM | – | MIC | 100 mg/L (≈ 267 µM) |
| O=C(O)c1ccc(NCc2cccc(O)c2O)cc1 | NCI-H69 | cell growth or viability, resazurin | – | 72 h | IC50 | 32.2 µM |
| Cc1n[nH]c2ccc3nc(-c4ccc(C(=O)NCCN(C)C)cc4)c4c(c3c12)CCCCC4 | BJ | cell growth or viability | – | 72 h | GI50 | > 10 µM |
| Nc1ccc(S(=O)(=O)Nc2ncccn2)cc1 | Bacillus cereus | microbial growth, well diffusion | – | 20 µg/mL | inhibition zone | 3 mm |
| CC(=O)C1=NN(c2ccccc2)C(=C(C#N)C(=O)c2ccc(Nc3cnccn3)cc2)S1 | Salmonella enterica | microbial growth, broth dilution | ATCC13076 TYPHIMURIUM | – | MIC | 100 mg/L (≈ 227 µM) |
| COc1ccc(C=NNC(=O)CSc2nc3c(C)cccc3c(=O)n2-c2ccccc2)cc1OS(C)(=O)=O | Salmonella enterica | microbial growth, well diffusion | TYPHIMURIUM | 20 µg/mL | inhibition zone | 3 mm |
| Cc1n[nH]c2ccc3nc(-c4ccc(C(=O)NCCN(C)C)cc4)c4c(c3c12)CCCC4 | BJ | cell growth or viability | – | 72 h | GI50 | 7.16 µM |
| N=c1sc(C(=O)c2ccc(Nc3cnccn3)cc2)nn1-c1ccc([N+](=O)[O-])cc1 | Salmonella enterica | microbial growth, broth dilution | ATCC13076 TYPHIMURIUM | – | MIC | 6.25 mg/L (≈ 14.9 µM) |
| O=C(O)c1ccc(NCc2cc(Br)ccc2O)cc1 | NCI-H69 | cell growth or viability, resazurin | – | 72 h | IC50 | > 100 µM |
